Assays:
[1] = molecular target: T1, Cholesterol side-chain cleavage enzyme, mitochondrial (Bos taurus, UniProt P00189); assay: (§1) Inhibition of bovine cholesterol side-chain cleavage desmolase, cytochrome P450 11A1; parameters: concentration or dose not given beside the values; details: cattle
T1 sequence (P00189 whole entry): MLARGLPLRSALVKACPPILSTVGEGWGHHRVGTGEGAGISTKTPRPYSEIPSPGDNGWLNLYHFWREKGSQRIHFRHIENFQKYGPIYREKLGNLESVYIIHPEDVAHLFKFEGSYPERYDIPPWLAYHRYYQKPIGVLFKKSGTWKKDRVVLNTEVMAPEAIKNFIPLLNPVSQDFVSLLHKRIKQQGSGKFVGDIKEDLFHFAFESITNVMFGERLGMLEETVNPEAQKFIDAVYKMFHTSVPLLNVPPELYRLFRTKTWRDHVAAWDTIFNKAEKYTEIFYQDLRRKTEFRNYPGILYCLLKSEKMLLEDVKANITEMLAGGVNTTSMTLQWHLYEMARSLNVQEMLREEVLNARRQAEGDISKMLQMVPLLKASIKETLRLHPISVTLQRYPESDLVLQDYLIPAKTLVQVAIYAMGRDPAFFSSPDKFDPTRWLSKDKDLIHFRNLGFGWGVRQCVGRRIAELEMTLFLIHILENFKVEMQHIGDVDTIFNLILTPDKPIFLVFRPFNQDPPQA
Outline: (§2)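 Enzyme source was the mitochondrial fraction of bovine adrenal cortex, stored at -70 °C. Substrate [14C]cholesterol; [14C]isocaproic acid released was measured. Inhibitors were added in 10 μL ethanol (ethanol alone in controls) to a 1.0 mL assay and preincubated 5 min at 30 °C. The reaction was started with 1 mg mitochondrial protein and sampled at 2, 4 and 6 min. Result given as % of control rate; apparent Ki from Lineweaver-Burk plots.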

[2] = molecular target: T2, Aromatase (Homo sapiens, UniProt P11511); assay: Inhibition of human placental aromatase Cytochrome P450 19A1; none
T2 sequence (P11511 whole entry): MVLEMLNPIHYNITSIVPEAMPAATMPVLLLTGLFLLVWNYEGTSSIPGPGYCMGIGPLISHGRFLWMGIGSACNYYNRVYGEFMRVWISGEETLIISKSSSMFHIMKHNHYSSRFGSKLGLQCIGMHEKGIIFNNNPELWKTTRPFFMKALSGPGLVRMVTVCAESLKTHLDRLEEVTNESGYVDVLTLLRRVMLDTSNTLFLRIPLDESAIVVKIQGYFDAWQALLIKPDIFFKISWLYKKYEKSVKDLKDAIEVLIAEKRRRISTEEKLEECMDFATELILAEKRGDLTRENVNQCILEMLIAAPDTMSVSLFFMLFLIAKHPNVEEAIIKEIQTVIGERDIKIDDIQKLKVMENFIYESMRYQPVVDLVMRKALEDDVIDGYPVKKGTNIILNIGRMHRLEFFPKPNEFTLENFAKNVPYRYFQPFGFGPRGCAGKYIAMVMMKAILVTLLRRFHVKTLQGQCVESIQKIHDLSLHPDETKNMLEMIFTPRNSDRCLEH

[3] = molecular target: T1, Cholesterol side-chain cleavage enzyme, mitochondrial; assay: as §1; details: cattle; outline: as §2
[4] = molecular target: T1, Cholesterol side-chain cleavage enzyme, mitochondrial; assay: Inhibition of bovine cholesterol side-chain cleavage desmolase, cytochrome P450 11A1; none; details: cattle; outline: as §2

CCC1(c2ccc(N)cc2)CCC(=O)N(N)C1=O (stereo not drawn)
Inhibition [1]: 50%

CCC1(c2ccc(O)c(N)c2)CCC(=O)NC1=O (stereo not drawn)
Inhibition [1]: 35% | Inhibition [2]: Not Active

CCC1(c2cccc(N)c2)CCC(=O)NC1=O (stereo not drawn)
Inhibition [3]: 13%

CCC1(c2ccc([N+](=O)[O-])cc2)CCC(=O)NC1=O (stereo not drawn) [4-NITROGLUTETHIMIDE]
Inhibition [1]: 20%

CCC1(c2ccc(O)c([N+](=O)[O-])c2)CCC(=O)NC1=O (stereo not drawn)
Inhibition [4]: Not Active | Inhibition [2]: Not Active

CCC1(c2ccc(N)c(O)c2)CCC(=O)NC1=O (stereo not drawn)
Inhibition [4]: Not Active | Inhibition [2]: Not Active

CCC1(c2ccc(O)cc2)CCC(=O)NC1=O (stereo not drawn) [P-HYDROXYGLUTETHIMIDE]
Inhibition [4]: Not Active | Inhibition [2]: Not Active

CCC1(c2ccccc2)CCC(=O)NC1=O (stereo not drawn) [GLUTETHIMIDE]
Inhibition [4]: Not Active | Inhibition [2]: Not Active

CCC1(c2ccc(NC=O)cc2)CCC(=O)NC1=O (stereo not drawn)
Inhibition [1]: 12%

CCC1(c2ccc(N)cc2)CCC(=O)NC1=O (stereo not drawn) [AMINOGLUTETHIMIDE]
Inhibition [1]: 85%

CCC1(c2ccc(N)cc2)CC(N)C(=O)NC1=O (stereo not drawn)
Inhibition [1]: 45%

CCC1(c2ccc(NC(C)=O)cc2)CCC(=O)NC1=O (stereo not drawn)
Inhibition [4]: Not Active | Inhibition [2]: Not Active

Source: ChEMBL document CHEMBL1122309 (J Med Chem, 1983)
